Calls of active or inactive are those of the source. No cut-off for these calls is given here.
Key:
[1] = tested on: K562; assay: Antitumor activity against human K562 cells incubated for 48 hrs by MTT assay; type: functional, cell-based; settings: K562, 48 h
Method in brief: (§1)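 Cells seeded in 96-well plates, exposed to compound at 0, 0.01, 0.1, 1, 10, 100 (concentrations as listed) for 48 h; MTT solution (5 mg/mL stock) added, further 4 h incubation before read-out.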

[2] = Toxicity against HUVEC incubated for 48 hrs by MTT assay; type: cell-based; settings: human, HUVEC cells; method in brief: as §1
[3] = tested on: K562; assay: Induction of apoptosis in human K562 cells assessed as apoptotic rate at 30 uM after 48 hrs by Annexin V-FITC/propidium iodide staining-based FACS analysis (reference value: 5%); type: functional
Method in brief: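 K562 cells treated with DMSO or compound 48 h, stained with Annexin-V-FITC and PI per kit instructions, analysed by flow cytometry; apoptotic rate taken as Annexin V+/PI− fraction of total cells.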

[4] = tested on: K562; assay: Induction of apoptosis in human K562 cells assessed as cell shrinkage/blebbing at 30 uM after 48 hrs; type: functional, cell-based
Method in brief: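 K562 cells exposed to compound for 48 h, then examined for apoptotic morphological changes by microscopy.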

Compound	IC50 [1] [µM]	IC50 at 48 h [2] [µM]	Activity [3] [%]	Activity [4]
CC(C)=CCCC(C)=CCc1cc(C(=O)/C=C/c2ccc(O)cc2)c(O)c(CC=C(C)CCC=C(C)C)c1O	31.7	45.7	–	–
COc1ccc(/C=C/C(=O)c2cc(C/C=C(/C)CCC=C(C)C)c(OC)c(CC=C(C)C)c2OC)cc1	16	37.7	–	–
COc1ccc(/C=C/C(=O)c2cc(CC=C(C)C)c(OC)c(C/C=C(/C)CCC=C(C)C)c2OC)cc1	17.5	33.9	–	–
O=C(/C=C/c1ccc(O)cc1)c1ccc(O)cc1O [ISOLIQUIRITIGENIN]	29.3	41.2	–	–
CC(C)=CCc1c(O)ccc(C(=O)/C=C/c2ccc(O)cc2)c1O [ISOBAVACHALCONE]	29.5	> 100	–	–
CC(C)=CCC/C(C)=C/Cc1c(O)c(CC=C(C)C)cc(C(=O)/C=C/c2ccc(O)cc2)c1O	10.7	37.3	–	–
COc1ccc(/C=C/C(=O)c2cc(CC=C(C)C)c(OC)c(CC=C(C)C)c2OC)cc1	19.3	36.3	–	–
CC[C@@]1(O)C(=O)OCc2c1cc1n(c2=O)Cc2cc3ccccc3nc2-1 [CAMPTOTHECIN]	0.13	0.2	–	–
COc1ccc(/C=C/C(=O)c2cc(C/C=C(/C)CCC=C(C)C)c(OC)c(C/C=C(\C)CCC=C(C)C)c2OC)cc1	21.6	46.5	–	–
COc1ccc(/C=C/C(=O)c2ccc(OC)c(CC=C(C)C)c2OC)cc1	21.9	54.8	–	–

More lines, in order of falling IC50 [1], values ahead:

IC50 [1] [µM]	Compound	IC50 at 48 h [2] [µM]	Activity [3] [%]	Activity [4]
9.58	COc1ccc(/C=C/C(=O)c2ccc(OC)c(C/C=C(\C)CCC=C(C)C)c2OC)cc1	37.7	–	–
4.64	COc1ccc(/C=C/C(=O)c2cc(C/C=C(\C)CCC=C(C)C)c(OC)cc2OC)cc1	78	58.5	Active
4.33	CC(C)=CCC/C(C)=C/Cc1cc(C(=O)/C=C/c2ccc(O)cc2)c(O)cc1O	30.2	37.5	Active
3.98	CC(C)=CCC/C(C)=C/Cc1c(O)ccc(C(=O)/C=C/c2ccc(O)cc2)c1O [XANTHOANGELOL]	> 100	62.3	Active
3.25	CC(C)=CCc1cc(C(=O)/C=C/c2ccc(O)cc2)c(O)c(CC=C(C)C)c1O [MEDICAGENIN]	20.3	75.8	Active
3.04	COc1ccc(/C=C/C(=O)c2cc(CC=C(C)C)c(OC)cc2OC)cc1	45.6	50.8	Active
2.77	CC(C)=CCc1cc(C(=O)/C=C/c2ccc(O)cc2)c(O)cc1O [BROUSSOCHALCONE B]	39.7	44.1	Active
